# Tests used:
# HeLa [1] = assay: In vitro antimitotic activity against HeLa cells after 6 hours exposure; format: functional, Homo sapiens
# Procedure, shortened: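 Asynchronous HeLa cells were exposed to compound continuously for 6 h. Mitotic index (cells in mitosis/cells counted) was scored on about 300 cells counted across three fields. The equivalent dose (ED) is the concentration giving the same mitotic index as the colchicine standard at 0.05 µg/mL.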
# HeLa [2] = assay: In vitro antimitotic activity against HeLa cells after 1 hr exposure to the compound; format: functional, Homo sapiens
# Procedure, shortened: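 HeLa cells exposed to compound for 1 h, washed in fresh medium, then kept 18 h in compound-free medium. Mitotic index (cells in mitosis/cells counted) scored as in the 6-h test. The reported equivalent dose (ED) is the concentration giving the same mitotic index as vinblastine at 0.06 µg/mL.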
# B16 [3] = assay: The ratio of survival time for treated divided by survival time of control x 100 at a dose of 100 mg/kg in B16 melanoma cells; format: functional, Mus musculus
# Procedure, shortened: (§1)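 Mice inoculated ip on day 0 with 1 × 10^5 L1210 leukemia or B16 melanoma cells. Compounds given ip once daily on days 1-9, suspended or dissolved in 5% PVP. Survival time recorded and averaged per group. Value is mean survival of treated over control × 100.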
# L1210 [4] = assay: The ratio of survival time for treated divided by survival time of control x 100 at a dose of 25 mg/kg in L1210 leukemia cells; format: functional, Mus musculus; procedure, shortened: as §1
# L1210 [5] = assay: The ratio of survival time for treated divided by survival time of control x 100 at a dose of 50 mg/kg in L1210 leukemia cells; format: functional, Mus musculus; procedure, shortened: as §1
# L1210 [6] = assay: The ratio of survival time for treated divided by survival time of control x 100 at a dose of 6.25 mg/kg in L1210 leukemia cells; format: functional, Mus musculus; procedure, shortened: as §1
# B16 [7] = assay: The ratio of survival time for treated divided by survival time of control x 100 at a dose of […] in B16 melanoma cells; format: functional, Mus musculus
# L1210 [8] = assay: The ratio of survival time for treated divided by survival time of control x 100 at a dose of […] in L1210 leukemia cells; format: functional, Mus musculus
# B16 [9] = assay: The ratio of survival time for treated divided by survival time of control x 100 at a dose of 25 mg/kg in B16 melanoma cells; format: functional, Mus musculus; procedure, shortened: as §1
smiles,measurement,setting,value
COc1cc(C(=O)/C=C(\C)c2ccccc2)cc(OC)c1OC,ED,HeLa [1],3.1 µg/mL
COc1cc(C(=O)/C=C/c2ccc(Br)cc2)cc(OC)c1OC,ED,HeLa [1],0.015 µg/mL
COc1ccc(C(=O)/C(C)=C/c2ccccc2)c(OC)c1OC,ED,HeLa [2],6.25 µg/mL
COc1cc(/C=C/C(=O)c2ccccc2)cc(OC)c1OC,ED,HeLa [1],>25 µg/mL
COC(=O)Nc1ccc(/C=C/C(=O)c2cc(OC)c(OC)c(OC)c2)cc1,ED,HeLa [1],3.1 µg/mL
COc1cc(C(=O)/C=C/c2ccc(SC)cc2)cc(OC)c1OC,ED,HeLa [1],0.3 µg/mL
COc1ccc(OC)c(C(=O)/C=C/c2ccc(NC(C)=O)cc2)c1,ED,HeLa [1],6.25 µg/mL
CC(=O)Nc1ccc(/C=C/C(=O)c2ccc(C(N)=O)cc2)cc1,ED,HeLa [1],3.1 µg/mL
COc1ccc(C(=O)/C=C/c2ccc(N(C)C)cc2C)c(OC)c1OC,ED,HeLa [1],3.1 µg/mL
CC(=O)Nc1ccc(/C=C/C(=O)c2ccc(C#N)cc2)cc1,ED,HeLa [1],25 µg/mL
CCN(CC)c1ccc(/C=C/C(=O)c2ccc(OC)c(OC)c2OC)cc1,ED,HeLa [1],0.15 µg/mL
CO/N=C(\C=C\c1ccc(N(C)C)cc1)c1cc(OC)c(OC)c(OC)c1,ED,HeLa [1],0.3 µg/mL
COc1cc(C(=O)/C=C/c2ccccc2C(F)(F)F)cc(OC)c1OC,ED,HeLa [1],100 µg/mL
COc1cc(C(=O)/C=C/c2cccs2)cc(OC)c1OC,ED,HeLa [1],3.1 µg/mL
COc1ccc(C(=O)/C=C/c2ccc(N(C)C)cc2)c(OC)c1,ED,HeLa [1],6.25 µg/mL
COc1cc(C(=O)/C=C/c2cccc(N)c2)cc(OC)c1OC,ED,HeLa [1],0.15 µg/mL
COc1cc(C(=O)/C=C/c2ccc(C(F)(F)F)cc2)cc(OC)c1OC,ED,HeLa [1],6.25 µg/mL
COc1ccc(C(=O)/C=C/c2ccc(NC(C)=O)cc2)cc1,ED,HeLa [1],3.1 µg/mL
COc1cc(C(=O)/C=C/c2ccc(N(C)C)cc2)cc(OC)c1O,ED,HeLa [1],3.1 µg/mL
COc1cc(C(=O)C#Cc2ccccc2)cc(OC)c1OC,ED,HeLa [1],>6.25 µg/mL
CC(=O)Nc1ccc(/C=C/C(=O)c2cccc(Cl)c2)cc1,ED,HeLa [1],>100 µg/mL
CCN(CC)c1ccc(/C=C/C(=O)c2cc(OC)c(OC)c(OC)c2)cc1,ED,HeLa [1],0.0075 µg/mL
CC/C(=C\c1ccc(N(C)C)cc1)C(=O)c1ccc(OC)c(OC)c1OC,ED,HeLa [1],0.15 µg/mL
COc1cc2c(c(OC)c1OC)-c1ccc(OC)c(=O)cc1[C@@H](NC(C)=O)CC2 [COLCHICINE],ED,HeLa [1],0.05 µg/mL
COc1ccc(C(=O)/C=C/c2ccc(NC(C)=O)cc2)c(OC)c1OC,ED,HeLa [1],3.1 µg/mL
COc1ccc(C(=O)/C=C/c2ccc(N(C)C)cc2)cc1OC,ED,HeLa [1],3.1 µg/mL
COc1cc(C(=O)/C=C/C=C/c2ccc(N(C)C)cc2)cc(OC)c1OC,ED,HeLa [1],3.1 µg/mL
COc1cc(C(=O)/C=C/c2ccc(F)cc2)cc(OC)c1OC,ED,HeLa [1],>25 µg/mL
COc1ccc(C(=O)/C(Cl)=C/c2ccc(N(C)C)cc2)c(OC)c1OC,ED,HeLa [1],0.015 µg/mL
COc1cc(C(=O)/C=C/c2ccc(C(C)(C)C)cc2)cc(OC)c1OC,ED,HeLa [1],2.5 µg/mL
COc1cc(C(=O)/C=C(\C)c2ccc(N(C)C)cc2)cc(OC)c1OC,ED,HeLa [1],>100 µg/mL
COc1cc(C(=O)/C=C/c2ccc(C#N)cc2)cc(OC)c1OC,ED,HeLa [1],3.1 µg/mL
COc1cc(C(=O)/C=C/c2ccc([S+](C)[O-])cc2)cc(OC)c1OC (configuration not stated),ED,HeLa [1],>100 µg/mL
CCCCOc1ccc(/C=C/C(=O)c2cc(OC)c(OC)c(OC)c2)cc1,ED,HeLa [1],>25 µg/mL
COc1ccc(OC)c(C(=O)/C=C/c2ccc(N(C)C)cc2)c1,ED,HeLa [1],0.0075 µg/mL
same,ED,HeLa [2],1.5 µg/mL
COc1ccc(OC)c(C(=O)/C(Cl)=C/c2ccc(N(C)C)cc2)c1,ED,HeLa [1],0.015 µg/mL
COc1ccc(C(=O)/C(Br)=C/c2ccc(N(C)C)cc2)c(OC)c1OC,T/C,B16 [3],192%
same,ED,HeLa [1],0.15 µg/mL
same,T/C,L1210 [4],145%
same,T/C,L1210 [5],140%
same,ED,HeLa [2],6.25 µg/mL
COc1cc(C(=O)/C=C/c2ccc(OC(C)C)cc2)cc(OC)c1OC,ED,HeLa [1],>25 µg/mL
COc1cc(C(=O)/C=C/c2ccncc2)cc(OC)c1OC,ED,HeLa [1],25 µg/mL
COc1ccc(C(=O)/C=C/c2cccs2)c(OC)c1OC,ED,HeLa [1],3.1 µg/mL
CCOc1ccc(/C=C/C(=O)c2cc(OC)c(OC)c(OC)c2)cc1,ED,HeLa [1],0.15 µg/mL
COc1cc(C(O)/C=C/c2ccc(N(C)C)cc2)cc(OC)c1OC (configuration not stated),ED,HeLa [1],3.1 µg/mL
COc1cc(C(=O)/C=C(\C)c2ccc(N)cc2)cc(OC)c1OC,ED,HeLa [1],0.3 µg/mL
COc1ccc(C(=O)/C=C/c2ccc(N(C)C)cc2)c(OC)c1OC,ED,HeLa [1],0.015 µg/mL
COc1cc(C(=O)/C=C/c2ccc(NC(C)=O)cc2)cc(OC)c1OC,ED,HeLa [1],3.1 µg/mL
COc1cc(C(=O)/C=C/c2cccc([N+](=O)[O-])c2)cc(OC)c1OC,ED,HeLa [1],>100 µg/mL
CC(=O)Nc1ccc(/C=C/C(=O)c2cccc(C(F)(F)F)c2)cc1,ED,HeLa [1],25 µg/mL
COc1cc(C(=O)CCc2ccc(N(C)C)cc2)cc(OC)c1OC,ED,HeLa [1],3.1 µg/mL
CCN(CC)c1ccc(/C=C(\C)C(=O)c2ccc(OC)c(OC)c2OC)cc1,ED,HeLa [1],25 µg/mL
COc1cc(C(=O)/C=C/c2ccc([N+](=O)[O-])cc2)cc(OC)c1OC,ED,HeLa [1],25 µg/mL
O=C(/C=C/c1ccccc1)c1ccccc1 [CHALCONE],ED,HeLa [1],3.1 µg/mL
COc1cc(C(=O)/C(Cl)=C/c2ccc(N(C)C)cc2)cc(OC)c1OC,ED,HeLa [1],3.1 µg/mL
COc1cc(C(=O)/C=C/c2ccc(N3CCOCC3)cc2)cc(OC)c1OC,ED,HeLa [1],6.25 µg/mL
COc1cc(C(=O)/C=C/c2cccc(NC(C)=O)c2)cc(OC)c1OC,ED,HeLa [1],>100 µg/mL
CCN(CC)c1ccc(/C=C(\C)C(=O)c2cc(OC)ccc2OC)cc1,ED,HeLa [1],0.15 µg/mL
COc1cc(C(=O)/C=C/c2ccc(N(C)C)cc2)cc(OC)c1OC,ED,HeLa [1],0.015 µg/mL
same,ED,HeLa [2],12.5 µg/mL
COc1cc(C(=O)/C=C/c2cccc(N(C)C)c2)cc(OC)c1OC,ED,HeLa [1],>100 µg/mL
COc1cc(C(=O)/C(C)=C/c2ccc(N(C)C)cc2)cc(OC)c1OC,ED,HeLa [1],0.019 µg/mL
same,ED,HeLa [2],0.3 µg/mL
CCc1cccc(C(=O)/C=C/c2ccc(NC(C)=O)cc2)c1,ED,HeLa [1],>100 µg/mL
COc1ccc(OC)c(C(=O)/C(C)=C/c2ccc(N(C)C)cc2)c1,ED,HeLa [1],0.0038 µg/mL
same,T/C,L1210 [6],126%
same,T/C,B16 [7],146%
same,T/C,L1210 [4],146%
same,T/C,L1210 [8],137%
same,T/C,L1210 [5],154%
same,T/C,B16 [9],183%
same,ED,HeLa [2],0.06 µg/mL
COc1cc(/C=C/C(=O)c2ccc(N(C)C)cc2)cc(OC)c1OC,ED,HeLa [1],0.15 µg/mL
COc1cc(C(=O)/C=C/c2ccc(N)cc2)cc(OC)c1OC,ED,HeLa [1],0.15 µg/mL
COc1cc(OC)c(C(=O)/C=C/c2ccc(NC(C)=O)cc2)c(OC)c1,ED,HeLa [1],3.1 µg/mL
CCCCNc1ccc(/C=C/C(=O)c2cc(OC)c(OC)c(OC)c2)cc1,ED,HeLa [1],6.25 µg/mL
COc1cc(C(=O)/C=C/c2ccco2)cc(OC)c1OC,ED,HeLa [1],5 µg/mL
COc1ccccc1C(=O)/C=C/c1ccc(N(C)C)cc1,ED,HeLa [1],0.15 µg/mL
same,ED,HeLa [2],6.25 µg/mL
COc1ccc(C(=O)/C(C)=C/c2ccc(N(C)C)cc2)c(OC)c1OC,ED,HeLa [1],1.5 µg/mL
same,T/C,L1210 [4],121%
same,T/C,L1210 [5],138%
same,T/C,B16 [9],190%
CCN(CC)c1ccc(/C=C(\C)C(=O)c2cc(OC)c(OC)c(OC)c2)cc1,ED,HeLa [1],0.0075 µg/mL
COc1cc(C(=O)/C(Br)=C/c2ccc(N(C)C)cc2)cc(OC)c1OC,ED,HeLa [1],0.0038 µg/mL
same,ED,HeLa [2],1.5 µg/mL
COc1cc(C(=O)/C=C/c2ccccc2)cc(OC)c1OC,ED,HeLa [1],0.15 µg/mL
COc1cc(C(=O)/C=C/c2ccc(N(C)C)cc2C)cc(OC)c1OC,ED,HeLa [1],0.0075 µg/mL
CC(=O)Nc1ccc(/C=C/C(=O)c2ccc(C(C)(C)C)cc2)cc1,ED,HeLa [1],0.25 µg/mL
COc1ccc(OC)c(C(=O)/C(Br)=C/c2ccc(N(C)C)cc2)c1,ED,HeLa [1],0.0075 µg/mL

# Source: ChEMBL document CHEMBL1124841, “Chalcones: a new class of antimitotic agents” (1990)
